Measured values pooled from the literature.
Compare with care: the assays were run in different laboratories. pEC50, pIC50: −log10 of the molar value.

Structure (SMILES)	target or system	assay	test system	conditions	endpoint	result
CC#CC(=O)N1CC[C@@H](n2cc(-c3ccc(Oc4c(F)cccc4F)cc3)c3c(N)n[nH]c(=O)c32)C1	Z-138	cell growth or viability, ATP luminescence	–	72 h	GI50	6960 nM
CC(=O)OC[C@@]1(C)[C@H]2CC[C@@H]3CN(Cc4ccccc4)[C@@H](C4=CCOC4=O)C[C@H]3[C@]2(C)CC[C@H]1OC(C)=O	unidentified human coronavirus	cytopathic effect	MRC5	25 µM, 72 h	inhibition	82.4%
CCOC(=O)N[C@@H](CC(C)C)C(=O)N1CCC[C@H]1C(=O)Nc1ccc(C#CC#Cc2ccc(NC(=O)[C@@H]3CCCN3C(=O)[C@H](CC(C)C)NC(=O)OCC)cc2)cc1	Hepatitis C virus	viral replication, inhibitor, luciferase	Huh-5-2, GETYPE1B	72 h, replicon	pEC50	5.49
COc1cc(Nc2nccc(-c3cnn4nc(OC)ccc34)n2)cc(C(F)(F)F)c1	SK-N-FI	cell growth or viability, ATP luminescence	–	–	pIC50	6.60
C=CC(=O)N1CCC[C@@H](n2nc(-c3ccc(Oc4ccccc4)cc3)c3c(N)ncnc32)C1	Granta-519	cell growth or viability, ATP luminescence	–	72 h	GI50	10300 nM
COC(=O)N[C@H](C(=O)N1CCC[C@H]1c1ncc(-c2ccc(-c3ccc(-c4cnc([C@@H]5CCCN5C(=O)[C@@H](NC(=O)OC)C(C)C)[nH]4)cc3)cc2)[nH]1)C(C)C	Hepatitis C virus	viral replication, inhibitor	Huh-7, GETYPE2A	replicon	pEC50	10.70
CCOC(=O)N[C@H](CC(C)C)C(=O)N1CCC[C@H]1C(=O)Nc1cccc(C#CC#Cc2cccc(NC(=O)[C@@H]3CCCN3C(=O)[C@@H](CC(C)C)NC(=O)OCC)c2)c1	Hepatitis C virus	viral replication, inhibitor, luciferase	GETYPE3A	replicon	pEC50	< 5.00
C=C1CC[C@@H]2[C@](C)(CO)[C@H](O)CC[C@@]2(C)[C@@H]1C/C=C1/C(=O)OC[C@H]1O	unidentified human coronavirus	cytopathic effect	MRC5	25 µM, 72 h	inhibition	58.4%
COC(=O)N[C@H](C(=O)N1CCC[C@H]1C(=O)Nc1cccc(C#CC#Cc2cccc(NC(=O)[C@@H]3CCCN3C(=O)[C@@H](NC(=O)OC)C(C)C)c2)c1)C(C)C	Hepatitis C virus	viral replication, inhibitor, luciferase	GETYPE4A	replicon	pEC50	8.21
CC(C)CCN1C[C@H]2CC[C@@H]3[C@]4(C)COC(C)(C)O[C@@H]4CC[C@@]3(C)[C@@H]2C[C@@H]1C1=CCOC1=O	unidentified human coronavirus	cytopathic effect	MRC5	25 µM, 72 h	inhibition	22%
CC(C)C[C@H](NC(=O)[C@H](Cc1ccccc1)NC(=O)c1cnccn1)B(O)O	DLD-1	cell growth or viability, ATP luminescence	–	–	pIC50	7.85
Nc1nc(N)c2ncn([C@H]3O[C@H](CO)[C@@H](F)[C@@H]3F)c2n1	Hepatitis C virus	viral replication, inhibitor	Huh-7	replicon	pEC50	< 5.00
CC1(C)OC[C@@]2(C)[C@H]3CC[C@@H]4CN(Cc5ccco5)[C@@H](C5=CCOC5=O)C[C@H]4[C@]3(C)CC[C@H]2O1	unidentified human coronavirus	cytopathic effect	MRC5	25 µM, 72 h	inhibition	17.5%
